According to article PMC3268193 (British Journal of Pharmacology, 2012):
Where a chain is given by its changes, count along the chain named. pEC50: −log10 of the molar value. “Also recorded” adds a separate entry of the source.

Experiments:
[1] = target: T1, P2X2 receptor mutant D136K (Homo sapiens, UniProt Q9UBL9, D148K); assay: Two-electrode voltage clamp, P2X2 mutant D136K; assay type: cell-based; details: read-out: ATP EC50
T1 sequence (Q9UBL9 1-471 D148K): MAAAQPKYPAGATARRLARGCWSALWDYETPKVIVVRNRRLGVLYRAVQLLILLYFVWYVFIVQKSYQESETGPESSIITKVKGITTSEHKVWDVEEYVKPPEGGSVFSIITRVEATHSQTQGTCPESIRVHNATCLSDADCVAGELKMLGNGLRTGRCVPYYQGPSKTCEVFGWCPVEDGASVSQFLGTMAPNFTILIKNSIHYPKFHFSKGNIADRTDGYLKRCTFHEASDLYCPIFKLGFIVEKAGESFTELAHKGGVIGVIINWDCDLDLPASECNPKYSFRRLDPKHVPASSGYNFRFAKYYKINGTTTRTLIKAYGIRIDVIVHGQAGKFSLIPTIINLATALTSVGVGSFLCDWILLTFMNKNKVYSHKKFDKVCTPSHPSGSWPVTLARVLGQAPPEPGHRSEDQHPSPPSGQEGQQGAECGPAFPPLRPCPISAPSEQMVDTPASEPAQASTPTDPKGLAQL

[2] = target: T2, human P2X2 receptor WT (Homo sapiens, UniProt Q9UBL9); assay: Two-electrode voltage clamp, WT P2X2 receptor in Xenopus oocytes; assay type: cell-based; details: P2X2 WT
T2 sequence (Q9UBL9 1-471): T1 sequence (Q9UBL9 1-471 D148K) with K148D

[3] = tested on: P2X1 Del mutant receptor; assay: Two-electrode voltage clamp, deletion mutant P2X1 Del; assay type: cell-based, human; details: ATP 100 µM, up to 10 mM
Outline: (§1)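 Human P2X1 deletion-mutant cRNA made by T7 in vitro transcription and injected into stage V Xenopus laevis oocytes. Oocytes kept at 18°C in ND96 (pH 7.5, with gentamicin) and recorded 2–6 days later. Two-electrode voltage clamp at −60 mV, with 1.8 mM BaCl2 replacing CaCl2 in the bath.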

[4] = target: T3, human P2X1 receptor WT (Homo sapiens, UniProt P51575); assay: Two-electrode voltage clamp, WT P2X1 receptor in Xenopus oocytes; assay type: cell-based
T3 sequence (P51575 1-399): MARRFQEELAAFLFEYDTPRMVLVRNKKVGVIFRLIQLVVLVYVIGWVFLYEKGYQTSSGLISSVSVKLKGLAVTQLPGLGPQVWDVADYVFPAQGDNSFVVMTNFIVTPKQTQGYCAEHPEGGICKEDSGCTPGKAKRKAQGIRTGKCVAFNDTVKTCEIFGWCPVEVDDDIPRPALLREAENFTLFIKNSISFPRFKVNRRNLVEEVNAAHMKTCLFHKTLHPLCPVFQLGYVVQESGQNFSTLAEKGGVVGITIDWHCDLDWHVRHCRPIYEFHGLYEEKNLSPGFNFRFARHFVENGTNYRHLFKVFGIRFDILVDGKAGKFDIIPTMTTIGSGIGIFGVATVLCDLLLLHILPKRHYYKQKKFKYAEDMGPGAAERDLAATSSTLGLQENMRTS

[5] = target: T4, DelD P2X1 receptor (Homo sapiens, UniProt P51575, D154F/DEL118-152/DEL160-165/K157P/V156D); assay: Two-electrode voltage clamp, deletion mutant DelD P2X1; assay type: cell-based; details: ATP up to 10 mM
T4 sequence (P51575 with tags, fused parts or gaps DEL118-152/D154F/V156D/K157P/DEL160-165): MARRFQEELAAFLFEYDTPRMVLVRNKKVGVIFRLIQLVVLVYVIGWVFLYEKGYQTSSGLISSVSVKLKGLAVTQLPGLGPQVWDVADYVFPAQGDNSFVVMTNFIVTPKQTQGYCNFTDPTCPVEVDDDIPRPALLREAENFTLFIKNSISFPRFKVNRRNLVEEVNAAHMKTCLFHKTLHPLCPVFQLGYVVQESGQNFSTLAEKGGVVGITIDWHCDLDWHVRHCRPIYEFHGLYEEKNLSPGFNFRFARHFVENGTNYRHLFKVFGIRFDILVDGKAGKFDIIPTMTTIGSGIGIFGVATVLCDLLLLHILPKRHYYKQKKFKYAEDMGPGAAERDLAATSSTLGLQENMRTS
Outline: as §1

[6] = target: T5, P2X1 Cys2(1-6) chimera (Homo sapiens, UniProt P51575, A118P/A137L/A141G/A151Y/D154G/DEL120-123/E128S/F152Y/G124S/G131D/I144L/I161V/INS125RVHNAT/INS150P/K127L/K136E/K138D/K140L/K148R/N153Q/P134A/Q142N/R139M/S130A/T133V/T155P/V156S); assay: Two-electrode voltage clamp, chimera P2X1 Cys2; assay type: cell-based; details: P2X1 Cys2(1-6)
T5 sequence (P51575 with tags, fused parts or gaps A118P/DEL120-123/G124S/INS125RVHNAT/K127L/E128S/S130A/G131D/T133V/P134A/K136E/A137L/K138D/R139M/K140L/A141G/Q142N/I144L/K148R/INS150P/A151Y/F152Y/N153Q/D154G/T155P/V156S/I161V): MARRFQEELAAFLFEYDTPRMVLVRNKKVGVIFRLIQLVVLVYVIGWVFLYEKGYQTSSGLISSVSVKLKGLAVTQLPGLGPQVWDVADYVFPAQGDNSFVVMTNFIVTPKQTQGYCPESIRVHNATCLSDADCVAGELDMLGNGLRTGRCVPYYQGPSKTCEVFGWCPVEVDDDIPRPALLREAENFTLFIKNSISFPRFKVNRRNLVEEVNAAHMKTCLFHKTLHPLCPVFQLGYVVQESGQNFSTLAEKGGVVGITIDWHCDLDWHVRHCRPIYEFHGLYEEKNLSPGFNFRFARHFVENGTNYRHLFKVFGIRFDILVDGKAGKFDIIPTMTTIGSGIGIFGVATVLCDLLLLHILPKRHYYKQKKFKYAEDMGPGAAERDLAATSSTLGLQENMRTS

[7] = target: Dictyostelium P2X receptors; details: read-out: EC50 for ATP; ref Ludlow et al., 2009; cited from earlier work

pEC50 [1]: 5.41
Decay of current ([2]; 100 µM ATP, 3 s application): no decay at end of 3 s pulse
pEC50 ([2]; read-out: ATP EC50): ~5.00
Decay Time ([4]; P2X1 WT, 100% to 50% decay of current): 495 ± 45 ms
Peak amplitude of inward current ([4]; WT P2X1, ATP 100 µM, n = 12): −9188 ± 590 nA
pEC50 ([4]; read-out: ATP EC50, P2X1 WT): ~6.12
ATP-evoked current [5]: little or no response
Decay Time ([6]; 100% to 50% decay): 1305 ± 176 ms
pEC50 ([6]; read-out: ATP EC50): ~5.52
Compound: Nc1ncnc2c1ncn2[C@@H]1O[C@H](COP(=O)(O)OP(=O)(O)OP(=O)(O)O)[C@@H](O)[C@H]1O [ATP]
ATP-evoked current [3]: barely detectable inward currents; also recorded: ineffective
pEC50 [7]: 3.30 to 4.00
